Data set [1] deals with T1, Transient receptor potential cation channel subfamily V member 1 (Homo sapiens, UniProt Q8NER1). Kind of data set: Activity at human TRPV1 in HEK cells assessed by measuring capsaicin-induced calcium level by FLIPR technology. The data set is classed as cell-based, HEK293. The method in brief:
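Stably transfected hTRPV1/HEK cells plated on poly-D-lysine and used 2 days later. Loaded with Fluo-3/AM for 1 h, then given a single concentration of compound. Antagonist potency protocol taken from earlier work.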

Data set [2] deals with T1, Transient receptor potential cation channel subfamily V member 1. Put plainly: Displacement of [3H]RTX from human TRPV1 receptor expressed in HEK293 cells. Type of data set: cell-based. An outline of the steps: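 Membranes from HEK293 stably expressing human TRPV1, prepared by homogenisation and differential centrifugation. Binding buffer: 20 mM Hepes pH 7.4, 5.8 mM NaCl, 320 mM sucrose, 2 mM MgCl2, 0.75 mM CaCl2, 5 mM KCl. Incubated 60 min at 37 °C with 0.3–0.6 nM [3H]-RTX. Cooled on ice, alpha-acid glycoprotein added, pellet counted by scintillation. Nonspecific binding defined with 200 nM unlabeled RTX.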

The nature of data set [3]: Oral bioavailability in Sprague-Dawley rat. The data set is classed as ADME, organism-based. The note with it: in vivo. An outline of the steps: (§1)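 Pharmacokinetics measured in male Sprague–Dawley rats after intravenous and oral dosing.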
A short description of data set [4]: Clearance in Sprague-Dawley rat. The data set is classed as ADME, organism-based. Particulars: in vivo. An outline of the steps:
as §1

Data set [5] in a line: Metabolic stability in rat liver microsomes after 15 mins. Type of data set: ADME, Microsome. The note with it: read-out: Stability. The method in brief:
(§2)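 Compound incubated with rat or human liver microsomes. Percent of parent remaining measured after 15 min.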
On the technique in general: Liver microsomes are vesicles of endoplasmic reticulum, rich in cytochrome P450 enzymes.

Data set [6] is described as follows: Elimination half life in Sprague-Dawley rat. The data set is classed as ADME, organism-based. Particulars: in vivo. An outline of the steps:
as §1

Data set [7] can be described thus: Metabolic stability in human liver microsomes after 15 mins. The data set is classed as ADME, Microsome. The note with it: read-out: Stability. The method in brief: as §2
The next data set concerns Rattus norvegicus. Kind of data set: Reversal of CFA-induced thermal hyperalgesia in Sprague-Dawley rat at 30 mg/kg, po. Type of data set: functional. An outline of the steps: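 Thermal hyperalgesia induced by CFA injection in Sprague–Dawley rats. Radiant-heat withdrawal latency measured on a warm glass surface after about 10 min acclimation, before and 24 h after CFA. Single oral dose given, latencies reassessed at 100 min post-dose and compared with vehicle. Analysis by two-way ANOVA with Bonferroni post hoc test, p < 0.05.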

Molecules are shown by their SMILES.

T1 sequence (Q8NER1 whole entry): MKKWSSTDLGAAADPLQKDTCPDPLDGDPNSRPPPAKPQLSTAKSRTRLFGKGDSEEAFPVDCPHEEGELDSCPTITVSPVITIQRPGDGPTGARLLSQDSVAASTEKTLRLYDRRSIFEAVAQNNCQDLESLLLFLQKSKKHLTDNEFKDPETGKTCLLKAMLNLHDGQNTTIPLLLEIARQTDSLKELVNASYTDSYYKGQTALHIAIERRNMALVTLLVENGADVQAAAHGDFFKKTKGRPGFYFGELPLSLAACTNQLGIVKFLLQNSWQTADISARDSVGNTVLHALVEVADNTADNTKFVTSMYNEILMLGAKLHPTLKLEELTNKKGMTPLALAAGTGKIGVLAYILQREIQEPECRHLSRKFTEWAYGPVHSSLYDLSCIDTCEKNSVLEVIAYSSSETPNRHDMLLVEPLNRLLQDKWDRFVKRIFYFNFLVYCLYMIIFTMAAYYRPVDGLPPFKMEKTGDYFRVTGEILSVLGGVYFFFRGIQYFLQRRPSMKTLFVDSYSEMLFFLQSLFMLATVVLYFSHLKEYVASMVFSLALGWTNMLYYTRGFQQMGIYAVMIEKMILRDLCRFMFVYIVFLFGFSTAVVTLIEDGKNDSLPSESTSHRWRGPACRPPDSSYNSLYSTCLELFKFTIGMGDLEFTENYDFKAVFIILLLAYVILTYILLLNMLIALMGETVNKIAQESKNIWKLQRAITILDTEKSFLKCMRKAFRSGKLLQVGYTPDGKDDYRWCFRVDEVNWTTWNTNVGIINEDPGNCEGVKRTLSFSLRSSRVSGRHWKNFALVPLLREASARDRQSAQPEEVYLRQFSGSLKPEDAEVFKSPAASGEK

In the case of `CCCCCCCc1ccc(C(=O)Nc2cnc3ccccc3c2)cc1`, the half-maximal inhibitory concentration (IC50) in data set [1] was greater than 30 µM. Moreover, the affinity in data set [2] corresponds to a Ki of 3.52 µM.

As for `CCCCN(C)c1ccc(C(=O)Nc2cnc3ccccc3c2)cc1`, the half-maximal inhibitory concentration (IC50) in data set [1] turned out to be 0.066 µM.

For `CN(c1ccc(C(=O)Nc2cnc3ccccc3c2)cc1)C1CCCCC1`, the bioavailability in data set [3] turned out to be 70%. The same compound gave a clearance in data set [4] of 20 mL/min/kg. The remaining at 0.25 h in data set [5] turned out to be 45%; in data set [7], 25%. Also, in data set [6], the half-life worked out at 1.67 h. Further, the Activity with Rattus norvegicus was greater than 80%.

For the compound `CCCCCc1ccc(CC(=O)Nc2cccnc2)cc1`, the 50% effective concentration (EC50) in data set [1] is greater than 5 µM. Further, the Ki in data set [2] is 7.26 µM.

On to `CCCc1ccc(C(=O)Nc2cnc3ccccc3c2)cc1`, for which the 50% inhibitory concentration (IC50) in data set [1] is 0.13 µM. Moreover, the Ki in data set [2] came out at 0.06 µM.

For the compound `CCCCCCCCCCc1ccc(C(=O)Nc2cccnc2)cc1`, in data set [1], the 50% effective concentration (EC50) is greater than 30 µM. In data set [2], this compound displayed a Ki of 0.607 µM.

Take `CCCCc1ccc(C(=O)Nc2cnc3ccccc3c2)cc1`: in data set [1], the half-maximal inhibitory concentration (IC50) was 0.23 µM. In data set [2], this compound returned a Ki of 0.053 µM.

The compound `CCCCCCCCN(C)c1ccc(C(=O)Nc2cnc3ccccc3c2)cc1` returned a Ki in data set [2] of 0.015 µM.

As for `CCCCCc1ccc(NC(=O)c2cccnc2)cc1`, the EC50 in data set [1] is greater than 5 µM. Also, the inhibition constant Ki in data set [2] is greater than 3 µM.

With `CN(CC1CCCCC1)c1ccc(C(=O)Nc2cnc3ccccc3c2)cc1`, the 50% inhibitory concentration (IC50) in data set [1] turned out to be 0.17 µM. The same compound registered an inhibitory constant (Ki) in data set [2] of 0.016 µM.

One may read the IC50 as the concentration that inhibits the measured activity by half. As usually defined, the Ki is a dissociation constant, usually derived from enzyme kinetics or from competition with a known ligand. The low end stands for higher affinity, the high end for lower affinity. Broadly, the bioavailability is the share of a dose that reaches the circulation, judged against a reference dose that is usually intravenous. Higher therefore signals much systemic uptake. The term clearance denotes the volume of plasma or blood freed of the substance per unit of time. The half-life is the time in which the quantity being followed falls by half. Low values mean rapid decline, high ones slow decline. As usually defined, the EC50 is the midpoint of the concentration-response curve.

The values are drawn from ChEMBL document CHEMBL1144729, “N-pyridin-3-yl- and N-quinolin-3-yl-benzamides: modulators of human vanilloid receptor 1 (TRPV1)” (Bioorg Med Chem Lett, 2008).
